# Sampled rows, rich in hits. Any-hit rate of the full collection: about 3%.
# 5HT1E antag: 5-HT1E receptor antagonists, primary screen, cell-based, HTS. 5-hydroxytryptamine receptor 1E (Homo sapiens), P28566. CHO 5-HT1E Ga15 NFAT-bla reporter, FRET, antagonist. inhibition, % at 6 µM. 65,000 compounds, 0.99% hits. AID 571, 2007;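 active = inhibition above a set limit, the mean inhibition across every tested compound plus 3 SD, cut at about 29% in these data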;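 also: signal is the 460 over 535 nm emission ratio of beta-lactamase substrate; 0% = agonist plus DMSO wells and 100% = wells without agonist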
# 5HT1E ag: 5-HT1E receptor agonists, primary screen, cell-based, HTS; 5-hydroxytryptamine receptor 1E (Homo sapiens), P28566; CHO 5-HT1E Ga15 NFAT-bla reporter, FRET; 0% DMSO wells, 100% control agonist wells; activation, % at 6 µM; 65,000 compounds, 0.69% hits; AID 574, 2007;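 active = activation above a set limit, the screen-wide mean activation plus 3 SD, cut at about 8.5% in these data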;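 also: 100% = positive control agonist at 1 µM giving full maximal response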
# 5HT1a ag: human 5-HT1a receptor agonists, primary screen, cell-based, CHO, Ga15 NFAT-bla reporter; 65,000 compounds, 0.56% hits; CHO 5-HT1a Ga15 NFAT-bla reporter, FRET ratio; 0% basal, 100% maximal reference agonist; activation, % at 10 µM; 5-hydroxytryptamine receptor 1A (Homo sapiens), P08908; AID 567, 2006;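 active = activation above the screen-wide mean activation plus 3 SD, cut at about 19% in these data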;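 also: 0% = DMSO wells and 100% = 5-CT at EC100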
# S1P3 agonist: human S1P3 receptor agonists, primary screen, cell-based, primary and confirmation, NFAT-BLA reporter. Sphingosine 1-phosphate receptor 3 (Homo sapiens), Q99500. S1P3 NFAT-BLA reporter cells, agonism, FRET ratio; relative to 1 µM S1P, basal subtracted. activation, % at 4.5 µM. 60,000 compounds, 0.1% hits;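 active = activation above the screen-wide mean plus 3 SD, cut at about 4.5% in these data, passing the limit was not always enough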
# Target sequence (Q99500 whole entry, looked up): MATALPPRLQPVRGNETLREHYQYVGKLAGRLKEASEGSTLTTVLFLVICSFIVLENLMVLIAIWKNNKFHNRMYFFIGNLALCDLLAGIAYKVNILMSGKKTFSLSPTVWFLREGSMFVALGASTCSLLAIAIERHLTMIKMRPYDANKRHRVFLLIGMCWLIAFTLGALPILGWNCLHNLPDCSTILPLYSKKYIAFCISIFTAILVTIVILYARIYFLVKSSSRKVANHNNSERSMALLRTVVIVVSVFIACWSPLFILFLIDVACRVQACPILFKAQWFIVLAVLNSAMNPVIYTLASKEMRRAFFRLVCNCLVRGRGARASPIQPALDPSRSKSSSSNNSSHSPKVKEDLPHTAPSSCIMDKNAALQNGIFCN
#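 Measure – % activation relative to 1 µM S1P (100%), per plate · System – stable CHO line with human S1P3, Gα16, NFAT-BLA reporter · Timing – cells plated overnight, compound 4 h 37 °C, substrate 2 h RT · Technique – fluorescent BLA substrate, ex 405 nm, em 460/535 nm ratio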
# S1P1 ag-PAM: S1P1 agonists and agonism potentiators, primary screen, cell-based, primary and confirmation screens, CRE-bla reporter; S1P1 CRE-bla cells, forskolin, beta-lactamase FRET, potentiator mode; S1P1 agonist co-added at EC20, 2 nM; 100% = saturating reference agonist, 0% = basal; activation, % at 9.5 µM; Sphingosine 1-phosphate receptor 1 (Homo sapiens), P21453; AID 449, 2006; 56,000 compounds, 0.57% hits;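 active = activation above a cutoff set at the mean activation of all tested compounds plus 3 SD, cut at about 54% in these data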;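 also: forskolin at 4 µM as EC80 and the EC20 agonist is SEW2871; 100% = SEW2871 at its EC100 plus forskolin at EC80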
# 5HT1a antag: human 5-HT1a receptor antagonists, primary screen, cell-based, CHO, Ga15 NFAT-bla reporter; CHO 5-HT1a Ga15 NFAT-bla reporter, antagonist mode; 62,000 compounds, 0.68% hits; 5-hydroxytryptamine receptor 1A (Homo sapiens), P08908; inhibition, % at 10 µM;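 active = inhibition above the mean of all tested compounds plus 3 SD, cut at about 43% in these data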;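 also: receptor stimulated by 5-CT agonist at 100 nM near EC80; beta-lactamase reporter measured by ratiometric fluorescence of a cleavable substrate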
# The depositor's hits bear a star; · = no result given.
SMILES,5HT1E antag,5HT1E ag,5HT1a ag,S1P3 agonist,S1P1 ag-PAM,5HT1a antag
COCCCNC(=O)CS(=O)Cc1nc(-c2cccc(OC)c2)oc1C (configuration not stated),-5.9,8.9*,-1.3,-0.6,0.3,11.5
CCCCOCP(=O)(CCCC)COCCCC,-6.3,0.2,-0.6,-0.7,-22.3,3.1
Cc1cccc(-c2nc(C#N)c(NC3CCCCC3)o2)c1,55.0*,-0.4,-1.1,-3.6,68.5*,·
COC(=O)C1=CN(C(C)C)C=C(C(=O)OC)C1c1cccc(OC)c1,-5.3,5.4,22.9*,2.1,-24.8,-20.6
O=C(NCc1ccco1)c1cc2ccc(O)cc2oc1=O,-56.7,37.6*,189.2*,12.0*,-154.1,-236.6
Cc1ccc(-c2nn(C)c(=O)c3ccccc23)cc1S(=O)(=O)NCCO,28.9*,-0.5,-2.1,-1.3,·,5.7
CCn1c(SCC(=O)Nc2nccs2)nnc1-c1cc2cccc(OC)c2o1,5.2,11.4*,0.9,-0.6,4.5,-5.4
c1ccc2c(N3CCCC3)nc(-c3ccncc3)nc2c1,0.2,1.1,0.8,-0.1,-24.4,4.9
O=C(Cn1c(C(=O)N2CCc3ccccc3C2)cc2sccc21)c1ccccc1,2.1,-0.1,-3.2,-1.5,3.0,43.5*
COc1cccc(CNC(=O)C2CCCN(S(=O)(=O)c3c(C)n[nH]c3C)C2)c1 (configuration not stated),3.6,-1.4,-1.7,0.4,12.9,6.8
CC(=O)N=c1cccc(NC(C)=O)n1O,-2.3,0.4,-1.0,-1.3,-4.4,-7.7
CC1=CCC2C(=O)N(c3ccc(Br)cc3C)C(=O)C2C1 (configuration not stated),-6.6,-0.3,0.0,-0.9,-14.9,0.8
CCOc1ccc(NC2c3ccccc3C(=O)N2Cc2ccco2)cc1 (configuration not stated),12.4,0.8,-2.5,-0.9,11.7,-1.7
CCC(C)C(NCc1cccc(C)c1)C(=O)O (configuration not stated),12.4,-1.5,0.8,·,·,-1.7
Cc1ccc(-c2csc(N3CCC(NS(=O)(=O)c4ccc5c(c4)OCCO5)CC3)n2)cc1,-0.6,6.3,3.2,-1.0,106.8*,19.4
COc1ccccc1-c1nnc2sc(-c3cnccn3)nn12,-8.6,0.1,-2.1,-1.0,-7.1,1.0
CCC1CCCCN1C(=O)CSc1nnc(-c2cccs2)o1 (configuration not stated),1.7,-0.1,28.4*,-0.1,23.0,4.1
Cc1ccc(OCc2nc(-c3ccccc3)no2)c(C)c1,-4.3,-0.4,-2.1,-0.9,77.8*,-1.2
COCCNC(=O)c1cn(C)c(=O)c2cc(OC)c(OC)cc12,4.7,-0.7,0.5,·,·,10.6
CC(=O)NCc1cn2c(C)csc2n1,-19.4,-0.2,0.6,0.0,-5.9,-8.9
CCOC(=O)N1CCC(Nc2c(-c3ccc(C)c(C)c3)c(=O)c2=O)CC1,1.3,-0.2,-2.8,0.7,19.6,2.6
Cc1cc(C(=O)CSc2nnc(-c3ccco3)o2)c(C)n1Cc1ccco1,7.9,-0.1,0.6,-0.2,53.2,-2.6
CCOc1ccccc1N1CCN(CC(O)COc2ccc3c(C)cc(=O)oc3c2)CC1 (configuration not stated),5.6,-0.1,5.3,·,·,89.1*
COc1ccc(N(CC(=O)Nc2cc(Cl)ccc2OC)S(=O)(=O)c2c(C)noc2C)cc1,35.1*,0.2,-2.4,-0.1,-19.8,23.3
CC(NC(=O)Nc1nnc(C(F)(F)F)s1)(C(F)(F)F)C(F)(F)F,54.1*,-0.5,2.8,-8.4,79.6*,·
SMILES,5HT1E antag,5HT1E ag,5HT1a ag,S1P3 agonist,S1P1 ag-PAM,5HT1a antag
CC1=CCC2C(=O)N(c3ccc(C)c(Br)c3)C(=O)C2C1 (configuration not stated),-3.5,13.1*,13.3,-1.3,-2.3,-1.7
Cc1cccc(NC(=O)Nc2ccc(C#N)cc2)n1,32.5*,-0.1,-0.6,-2.1,68.5,82.7*
COc1ccccc1C1CC(c2ccc(Cl)cc2)Nc2ncnn21 (configuration not stated),-12.6,0.4,-0.6,-0.9,·,30.7
CCOC(=O)c1c(C)[nH]c(C(C)=O)c1C,5.3,0.1,-0.6,-0.9,-25.6,-11.3
CCN1C=C(C(=O)OC)C(c2cccc(C)c2)C(C(=O)OC)=C1,-4.7,6.2,20.4*,·,·,-18.7
CCOC(=O)c1ccc2nc(NC(=O)c3cccs3)sc2c1,-6.1,0.0,-1.5,·,·,2.6
OCCCc1nc2n(n1)C(c1ccccc1)C=C(c1ccccc1)N2 (configuration not stated),29.6*,0.0,-2.4,0.1,-7.4,0.4
COCCN1CCN(c2c(C)c(C)nc3cc(-c4cccc(OC)c4)nn23)CC1,1.9,0.3,0.5,·,·,2.8
CSc1ncccc1C(=O)OCC(=O)NC1CCS(=O)(=O)C1 (configuration not stated),8.2,-0.6,20.9*,-0.4,5.0,-1.5
Cc1ccccc1OCCCN1CCCC1,0.4,0.9,-2.7,-0.1,-11.6,-9.0
CNC(=O)CN(C1CCCCC1)S(=O)(=O)c1ccc(F)cc1,-2.7,0.9,42.4*,0.1,-4.9,4.2
COc1nnc(-c2ccc(N3CCCCC3)c(N)c2)c2ccccc12,-6.0,1.4,-1.7,-1.0,·,16.0
CCOC(=O)CSc1nnc(-c2nnc(SCC(=O)OCC)n2CC)n1CC,3.8,7.0,-1.3,-0.1,-3.3,-9.9
COC(=O)c1ccc(NC(=O)CCN2CCN(c3ccccc3)CC2)cc1,4.3,-0.1,2.0,-2.3,15.8,43.8*
Cc1ccccc1-n1c(SC(C)C(N)=O)nnc1-c1cccnc1 (configuration not stated),5.2,27.3*,-0.5,-0.2,-23.8,1.2
COC(=O)c1[nH]c2c(c1C)C(=O)CC(c1ccccc1)C2 (configuration not stated),68.1*,-1.9,-0.7,-1.0,-25.7,54.8*
COc1ccc(C(C)C)cc1S(=O)(=O)NCc1ccccn1,-8.5,-1.1,-1.4,-1.4,-13.7,-0.3

# High-throughput results as filed in PubChem.
